Assay results taken from ChEMBL document CHEMBL5321273, “Bicyclic Peptide Library Screening for the Identification of Gαi Protein Modulators” (J Med Chem, 2023).
Activity calls are given as the source filed them. No cut-off for these calls is given here.

How the values were obtained:
NG108-15 [1] = assay: Modulation of Galphai in forskolin-stimulated NG108-15 cell membrane expressing human beta2-AR co-expressing […] receptor assessed as increase in cAMP level at 10 uM relative to control; format: cell membranes
Summary of the method: (§1)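 Cell-free AC assay on membranes from NG108–15 hybrid cells stably expressing human β2-AR; peptides 10 μM; cAMP production stimulated with Fsk or Fsk + DADLE; read by ELISA; values as percent of untreated control; n = 3, SD.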

NG108-15 [2] = assay: Modulation of Galphai in forskolin/DADLE-stimulated NG108-15 cell membrane expressing human beta2-AR co-expressing mu-opioid receptor assessed as increase in cAMP level at 10 uM relative to control; format: cell membranes; summary of the method: as §1
[3] = target: T1, Guanine nucleotide-binding protein G(i) subunit alpha-1 (Homo sapiens, UniProt P63096); assay: Binding affinity to N-terminal 6His-tagged GDP-bound Galphai1 (unknown origin) expressed in Escherichia coli BL21 (DE3) assessed as dissociation constant by SPR analysis
T1 sequence (P63096 whole entry): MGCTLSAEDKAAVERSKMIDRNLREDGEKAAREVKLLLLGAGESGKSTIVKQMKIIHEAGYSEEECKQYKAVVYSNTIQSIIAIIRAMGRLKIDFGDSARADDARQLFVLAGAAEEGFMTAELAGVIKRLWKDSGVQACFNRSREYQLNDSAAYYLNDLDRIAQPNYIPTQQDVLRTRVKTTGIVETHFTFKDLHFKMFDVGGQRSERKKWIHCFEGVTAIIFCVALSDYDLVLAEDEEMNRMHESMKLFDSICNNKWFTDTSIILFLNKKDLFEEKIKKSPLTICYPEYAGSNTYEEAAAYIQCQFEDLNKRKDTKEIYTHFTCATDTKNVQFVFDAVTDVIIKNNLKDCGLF
Summary of the method: (§2)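 SPR: Gαi1 loaded with GDP or GMPPNP immobilized on sensor chip by amine coupling; peptides flowed over at varying concentrations; KD determined. Reverse orientation (peptide immobilized, protein flowed) also run.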

HeLa [4] = assay: Modulation of Galphai in forskolin-stimulated human HeLa cells assessed as adenylyl cyclase mediated increase in cAMP level at 2.5 uM incubated for 30 mins by BRET analysis relative to control; format: cell-based
Summary of the method: (§3)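 HeLa cells in DMEM/10% FBS transfected with Gαi(C351I) or pcDNA plus modified CAMYEL cAMP BRET sensor; replated 40K/well; peptide (10, 5, 2.5 μM final, assay buffer pH 8.0) 30 min RT; 100 μM IBMX + 10 μM CTZ added, luminescence 7 min; then Fsk, BRET 15 min; AUC normalized to no-peptide; triplicates.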

HeLa [5] = assay: Modulation of Galphai in isoproterenol-stimulated human HeLa cells assessed as effect on cAMP level at 2.5 to 5 uM incubated for 30 mins by BRET analysis relative to control; format: cell-based; conditions: dose 2.5-5 µM
Summary of the method: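 CAMYEL BRET in HeLa cells transfected with β2-AR plus modified CAMYEL; peptide (10, 5, 2.5 μM final) 30 min RT in pH 8.0 assay buffer; IBMX 100 μM + CTZ 10 μM, 7 min read; isoproterenol added, BRET 15 min; AUC normalized to untreated; triplicates.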

HeLa [6] = assay: Cytotoxicity against human HeLa cells assessed as reduction in cell viability upto 80 uM incubated for overnight by MTT assay; format: toxicity, cell-based
[7] = Stability in human plasma at 1 mM measured upto 180 mins by HPLC analysis; format: ADME, cell-free; conditions: 3 h, 1000 µM
HeLa [8] = assay: Modulation of Galphai in human HeLa cells assessed as increase in cAMP level at 2.5 uM incubated for 30 mins followed by forskolin stimulation measured after 30 mins by TR-FRET analysis relative to control; format: cell-based; conditions: filed as modulator, time 60.0 min
Summary of the method: (§4)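 Endpoint intracellular cAMP by TR-FRET (LANCE Ultra cAMP kit) in HeLa cells incubated with a range of peptide concentrations, then Fsk-stimulated or unstimulated; cAMP quantified against a cAMP standard curve.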

[9] = Modulation of Galphai in human HeLa cells assessed as increase in cAMP level incubated for 30 mins followed by forskolin stimulation measured after 30 mins by TR-FRET analysis; format: cell-based; conditions: 0.5 h; summary of the method: as §4
HeLa [10] = assay: Modulation of Galphai in human HeLa cells assessed as hetero-trimer reassociation by measuring decrease in free G-beta/gamma dimer level at 2.5 uM incubated for 30 mins by BRET analysis; format: cell-based; conditions: filed as modulator
Summary of the method: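 Free Gβγ BRET using Rluc-fused GRK3ct as biosensor in HeLa cells; 30 min incubation with 2.5 μM peptide or none; BRET signal normalized to untreated; n = 3, S.E.M., one-way ANOVA.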

HeLa [11] = assay: Modulation of Galphai in human HeLa cells assessed as hetero-trimer reassociation by measuring decrease in free Galphai monomer level at 2.5 uM incubated for 30 mins by BRET analysis; format: cell-based; conditions: filed as modulator
Summary of the method: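 Gβγ release BRET: HeLa cells transfected with Venus-Gβ, Gγ and Rluc8-Gαi (500 ng each); peptide 2.5 μM 30 min RT; CTZ 10 μM added; BRET ratio from emission scan, AUC normalized to no-peptide; n = 3, S.E.M.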

HeLa [12] = assay: Modulation of Galphai in human HeLa cells assessed as hetero-trimer reassociation by measuring effect on phosphorylated Akt level at 2.5 uM incubated for 30 mins by immunoblotting analysis; format: cell-based
HeLa [13] = assay: Modulation of Galphai in human HeLa cells assessed as hetero-trimer reassociation by measuring effect on total Akt level at 2.5 uM incubated for 30 mins by immunoblotting analysis; format: cell-based
HeLa [14] = assay: Modulation of Galphai in human HeLa cells assessed as hetero-trimer reassociation by measuring effect on phosphorylated ERK level at 2.5 uM incubated for 30 mins by immunoblotting analysis; format: cell-based
HeLa [15] = assay: Modulation of Galphai in human HeLa cells assessed as hetero-trimer reassociation by measuring effect on total ERK level at 2.5 uM incubated for 30 mins by immunoblotting analysis; format: cell-based
NG108-15 [16] = assay: Modulation of Galphai in DADLE/forskolin-stimulated NG108-15 cell membrane expressing human beta2-AR co-expressing […] receptor assessed as decrease in cAMP level at 10 uM relative to control; format: cell membranes; design: scale not given: the % may be the effect or the level left; summary of the method: as §1
HeLa [17] = assay: Modulation of Galphai in forskolin-stimulated human HeLa cells assessed as adenylyl cyclase mediated decrease in cAMP level at 2.5 to 10 uM incubated for 30 mins by BRET analysis relative to control; format: cell-based; conditions: dose 2.5-10 µM; summary of the method: as §3
[18] = target: T1, Guanine nucleotide-binding protein G(i) subunit alpha-1; assay: Binding affinity to N-terminal 6His-tagged GMPPNP-bound Galphai1 (unknown origin) expressed in Escherichia coli BL21 (DE3) assessed as dissociation constant by SPR analysis; summary of the method: as §2

Structure (SMILES): CC[C@H](C)[C@@H]1NC(=O)[C@@H](Cc2cccc3ccccc23)NC(=O)c2cc3cc(c2)C(=O)NC[C@@H](C(=O)N[C@@H](CCCCN)C(N)=O)NC(=O)[C@@H](C)NC(=O)[C@@H](Cc2ccccc2)NC(=O)[C@H](CCCNC(=N)N)NC(=O)[C@H](C)NC(=O)[C@@H](CCCNC3=O)NC(=O)[C@@H](C(C)C)NC(=O)[C@@H](Cc2ccccc2)NC1=O
- Activity (NG108-15 [1]): 30%
- Activity (NG108-15 [2]; in the assay text read “delta-opioid receptor” for “mu-opioid receptor”): 30%
- Kd [3]: 25.5 µM
- Activity (HeLa [4]): 10%
- Activity (HeLa [5]): inactive
- Activity (HeLa [6]): Non-Toxic
- Stability [7]: Stable
- Activity (HeLa [8]): Active
- IC50 [9]: 6.92 µM
- Activity (HeLa [10]): Active
- Activity (HeLa [11]): Active
- Activity (HeLa [12]): inactive
- Activity (HeLa [13]): inactive
- Activity (HeLa [14]): inactive
- Activity (HeLa [15]): inactive

Structure (SMILES): CC[C@H](C)[C@@H]1NC(=O)c2cc3cc(c2)C(=O)NC[C@@H](C(=O)N[C@@H](CCCCN)C(N)=O)NC(=O)[C@H](Cc2c[nH]c4ccccc24)NC(=O)[C@@H](Cc2ccc4ccccc4c2)NC(=O)[C@@H](C(C)C)NC(=O)[C@H](CCCNC3=O)NC(=O)[C@@H](CC(N)=O)NC(=O)[C@@H](CC(C)C)NC1=O
- Activity (NG108-15 [16]): inactive
- Activity (NG108-15 [1]): inactive
- Activity (NG108-15 [2]): inactive
- Activity [3]: inactive
- Activity (HeLa [4]): inactive
- Activity (HeLa [17]): inactive
- Activity (HeLa [6]): Non-Toxic

Structure (SMILES): N=C(N)NCCC[C@@H]1NC(=O)CNC(=O)[C@H](CO)NC(=O)c2cc3cc(c2)C(=O)NC[C@@H](C(=O)N[C@@H](CCCCN)C(N)=O)NC(=O)[C@@H](Cc2cccc4ccccc24)NC(=O)[C@H](Cc2ccc(O)cc2)NC(=O)[C@@H](CCCCN)NC(=O)[C@@H](Cc2cccc4ccccc24)NC(=O)[C@H](CCCNC3=O)NC1=O
- Kd [3]: 24.7 µM
- Activity (HeLa [17]; filed as modulator): Active
- Activity (HeLa [6]): Non-Toxic

Structure (SMILES): NCCCC[C@H](NC(=O)[C@@H]1CNC(=O)c2cc3cc(c2)C(=O)N[C@H](Cc2cccc4ccccc24)C(=O)N[C@H](Cc2ccccc2)C(=O)N2CCC[C@@H]2C(=O)N[C@@H](CCCNC3=O)C(=O)N2CCC[C@@H]2C(=O)N[C@H](CCCCN)C(=O)N2CCC[C@@H]2C(=O)N[C@@H](Cc2ccc(O)cc2)C(=O)N1)C(N)=O
- Activity (NG108-15 [16]; filed as modulator): 40%
- Kd [3]: 5 µM
- Kd [18]: 0.71 µM
- Activity (HeLa [17]; filed as modulator): Active
- Activity (HeLa [5]): inactive
- Activity (HeLa [6]): Non-Toxic
